Bioassay records: PubChem BioAssay, several laboratories
In the library only some 1.8% were active in any assay of this set; here they are far more common.
Runt-SMMHC FRET: inhibitors of RUNX1 Runt–CBFb-SMMHC binding, primary screen, biochemical, FRET, Cerulean-Runt, Venus-CBFb-SMMHC, uHTS. Cerulean-Runt/Venus-CBFb-SMMHC FRET ratio 530/480, 1 h. 220,000 compounds, 0.74% hits. inhibition, % at 20 µM;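 active = mean inhibition across duplicate retests at 20 µM reaching about 50%, limit read from the data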;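 note: inhibitors lower the FRET ratio by blocking Runt binding to CBFb-SMMHC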
Target sequence (Q01196 whole entry, looked up): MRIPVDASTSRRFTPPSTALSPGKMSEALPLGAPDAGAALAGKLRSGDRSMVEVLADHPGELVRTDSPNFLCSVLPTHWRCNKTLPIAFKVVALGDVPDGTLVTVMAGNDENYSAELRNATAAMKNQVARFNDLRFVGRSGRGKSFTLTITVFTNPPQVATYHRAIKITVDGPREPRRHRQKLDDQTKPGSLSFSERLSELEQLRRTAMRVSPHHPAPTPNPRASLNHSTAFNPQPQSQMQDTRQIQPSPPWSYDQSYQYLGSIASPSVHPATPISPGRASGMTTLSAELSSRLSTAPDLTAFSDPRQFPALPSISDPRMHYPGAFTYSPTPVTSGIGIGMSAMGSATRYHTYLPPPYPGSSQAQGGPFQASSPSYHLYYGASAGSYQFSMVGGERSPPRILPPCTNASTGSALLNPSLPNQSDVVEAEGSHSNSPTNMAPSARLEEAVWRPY
Target sequence (Q13951 whole entry, looked up): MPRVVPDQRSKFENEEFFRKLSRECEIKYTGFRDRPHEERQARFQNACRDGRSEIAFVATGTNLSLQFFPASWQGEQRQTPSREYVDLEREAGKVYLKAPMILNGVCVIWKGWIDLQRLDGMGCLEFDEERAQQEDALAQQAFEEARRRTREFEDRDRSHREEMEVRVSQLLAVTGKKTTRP
RanGTP-Imp inh: inhibitors of RanGTP-importin-beta interaction, primary screen, biochemical, FRET, CFP-Ran, YFP-importin-beta, homogeneous | cell-free CFP-Ran/YFP-importin-beta FRET ratio | inhibition, % (concentration not given with the values) | 300,000 compounds, 1.1% hits;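 active = more than half of the replicate wells show a fall in the fluorescence ratio signal beyond about 16%, limit read from the data, passing the limit was not always enough; inconclusive = exactly half of the replicate wells pass the set limit; inactive = fewer than half of replicates pass the limit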
Runt-CBFb FRET: inhibitors of RUNX1 Runt–CBFb binding, primary screen, biochemical, FRET, Cerulean-Runt, Venus-CBFb, uHTS; Cerulean-Runt/Venus-CBFb FRET ratio 530/480, 1 h; 220,000 compounds, 0.46% hits; Runt-related transcription factor 1 (Homo sapiens) + Core-binding factor subunit beta …; inhibition, % at 20 µM; AID 1496, 2009;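 active = inhibition over about 50% at 20 µM in the single-dose screen, limit read from the data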
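Assay system: Cerulean-tagged RUNX1 Runt domain (FRET donor) fusion protein / Amount: 100 nM each of Venus-CBFb and Cerulean-Runt domain / Medium: Tris buffer pH 7.5 with salts and BSA / Also added: Venus-CBFb 100 nM / Schedule: 1 h complex formation plus 1 h compound treatment, room temperature / Signal: FRET fluorescence / Read-out: loss of energy transfer signal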
Hck-Nef inh: inhibitors of Nef-activated human Hck kinase, primary screen, biochemical, Z-Lyte FRET, 384-well, Hck-YEEI; Recombinant Hck-YEEI plus Nef, Z-Lyte FRET kinase assay; inhibition, % at 20 µM; 220,000 compounds, 0.68% hits; Tyrosine-protein kinase HCK (Homo sapiens), P08631;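 active = Hck-Nef kinase inhibition above about 50%, limit read from the data; inactive = inhibition below that limit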
Hck-Nef confirm: retest of Hck:Nef kinase inhibitor hits, confirmation, biochemical, Z-Lyte FRET, 384-well, p-Tyr peptide counterscreen | calls only at 10 µM | 1,300 compounds, 28% hits | Recombinant Hck-YEEI:Nef, Z-Lyte FRET kinase assay | shares compounds with Hck-Nef inh;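 active = average inhibition of at least 50%, with Z-scores no higher than 3 in both the phospho-tyrosine peptide and fluorescence counterscreens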
Hits are given with their value.

What do the screens show for `Cc1ccc(N2CC(C(=O)Nc3c4c(nn3C(C)(C)C)CS(=O)(=O)C4)CC2=O)cc1C` (configuration not stated)?
RanGTP-Imp inh: inactive

What do the screens show for `CCOC(=O)c1cc2c(=O)n3cccc(C)c3nc2n(Cc2ccco2)c1=NC(=O)c1cccnc1`?
Runt-SMMHC FRET: 63; Runt-CBFb FRET: 102; Hck-Nef inh: inactive

Results for CCCCN1CCCC1CNC(=O)c1cc(C#N)c2ccccc2c1OC (configuration not stated) ?
Runt-SMMHC FRET: inactive; RanGTP-Imp inh: inactive; Runt-CBFb FRET: inactive

Results for O=C(CCCC(=O)Nc1ccccc1Br)N/N=C/c1c(F)cccc1Cl ?
RanGTP-Imp inh: inactive

How did Cn1cccc1/C=C1\SC(=S)N(NC(=O)c2ccccc2O)C1=O do in these assays?
Runt-SMMHC FRET: inactive; RanGTP-Imp inh: inactive; Runt-CBFb FRET: inactive; Hck-Nef inh: inactive

Results for N#Cc1c(-c2ccco2)nc(SCC(=O)Nc2cccc(Cl)c2)[nH]c1=O ?
Runt-SMMHC FRET: inactive; RanGTP-Imp inh: inactive; Runt-CBFb FRET: inactive; Hck-Nef inh: 56; Hck-Nef confirm: active

What do the screens show for `COc1cccc(NC(=O)Cn2c(=O)n(-c3cc(OC)c(OC)c(OC)c3)c(=O)c3ccccc32)c1`?
Runt-SMMHC FRET: inactive; RanGTP-Imp inh: inactive; Runt-CBFb FRET: inactive; Hck-Nef inh: 124; Hck-Nef confirm: inactive

What do the screens show for `CCN1/C(=C/C(=O)c2ccco2)Sc2ccccc21`?
Runt-SMMHC FRET: inactive; RanGTP-Imp inh: inactive; Runt-CBFb FRET: inactive; Hck-Nef inh: 95

What do the screens show for `N=c1c(C(=O)NCC2CCCO2)cc2c(=O)n3ccccc3nc2n1C1CCCC1` (configuration not stated)?
RanGTP-Imp inh: 186

What do the screens show for `COc1ccc2oc(=N)c(C(=O)Nc3ccc(C)cc3)cc2c1`?
RanGTP-Imp inh: inactive

Results for Cc1ccc(S(=O)(=O)N(CCCO)CC(O)CON=C2c3ccccc3-c3ccccc32)cc1 (configuration not stated) ?
Runt-SMMHC FRET: inactive; RanGTP-Imp inh: inactive; Runt-CBFb FRET: inactive; Hck-Nef inh: inactive

How did Cc1ccc(S(=O)(=O)Nc2ccc(N(C)C)cc2)cc1 do in these assays?
Runt-SMMHC FRET: inactive; RanGTP-Imp inh: inactive; Runt-CBFb FRET: inactive; Hck-Nef inh: 85; Hck-Nef confirm: inactive

What do the screens show for `N=C1/C(=C\c2ccc(-c3cccc(C(=O)O)c3)o2)C(=O)N=C2SC=C(c3ccccc3)N12`?
Runt-SMMHC FRET: inactive; RanGTP-Imp inh: inactive; Runt-CBFb FRET: inactive; Hck-Nef inh: 64.2; Hck-Nef confirm: active

Results for COc1ccc(-c2nnc(SCC(=O)Nc3sc4c(c3C#N)CCCC4)n2-c2ccccc2)cc1 ?
Runt-SMMHC FRET: inactive; RanGTP-Imp inh: inactive; Runt-CBFb FRET: inactive; Hck-Nef inh: 96.4; Hck-Nef confirm: active

Results for Fc1cccc(Cl)c1CSc1nnc(CN2CCOCC2)n1-c1ccccc1 ?
Runt-SMMHC FRET: inactive; RanGTP-Imp inh: inactive; Runt-CBFb FRET: inactive; Hck-Nef inh: 95.9; Hck-Nef confirm: inactive

How did Cc1nn(CCc2nn[nH]n2)c2nc(-c3ccc(C4CCCCC4)cc3)cc(C(F)(F)F)c12 do in these assays?
Runt-SMMHC FRET: inactive; RanGTP-Imp inh: inactive; Runt-CBFb FRET: inactive; Hck-Nef inh: 71; Hck-Nef confirm: active

Results for O=C(Nc1ccc(-n2nncc2-c2ccco2)cc1)c1cc2ccccc2oc1=O ?
Runt-SMMHC FRET: inactive; RanGTP-Imp inh: inactive; Runt-CBFb FRET: inactive; Hck-Nef inh: 51; Hck-Nef confirm: active

How did COc1ccc(-n2cccc2/C=C2\C(=N)N3N=C(c4ccco4)SC3=NC2=O)cc1 do in these assays?
Runt-SMMHC FRET: inactive; RanGTP-Imp inh: inactive; Runt-CBFb FRET: inactive; Hck-Nef inh: 93.0; Hck-Nef confirm: active

How did CCOC(=O)C1CCN(c2nc3ccccc3nc2C(C#N)C(=O)OCCOC)CC1 (configuration not stated) do in these assays?
Runt-SMMHC FRET: inactive; RanGTP-Imp inh: inconclusive; Runt-CBFb FRET: inactive; Hck-Nef inh: inactive

Results for N=c1c(C(=O)NC2CCCC2)cc2c(=O)n3ccccc3nc2n1CC1CCCO1 (configuration not stated) ?
RanGTP-Imp inh: 174

Results for O=C(Cn1c2ccc(F)cc2c2nc3n(c(=O)c21)CCS3)Nc1ccc(Cl)cc1F ?
Runt-SMMHC FRET: inactive; RanGTP-Imp inh: inactive; Runt-CBFb FRET: inactive; Hck-Nef inh: 60.7; Hck-Nef confirm: inactive

How did Cc1ccc(NNc2c(C)nc3ccccc3nc2=O)cc1 do in these assays?
Runt-SMMHC FRET: inactive; RanGTP-Imp inh: inactive; Runt-CBFb FRET: inactive; Hck-Nef inh: 149.1; Hck-Nef confirm: inactive

Results for O=C(Nc1cccc(-c2nc3cccnc3s2)c1)c1ccc(Cl)nc1 ?
Runt-SMMHC FRET: inactive; RanGTP-Imp inh: inactive; Runt-CBFb FRET: inactive; Hck-Nef inh: 87; Hck-Nef confirm: inactive

What do the screens show for `Cc1ccc(CNC(=O)CCCNS(=O)(=O)c2cccc3nonc23)cc1`?
Runt-SMMHC FRET: inactive; RanGTP-Imp inh: inactive; Runt-CBFb FRET: inactive; Hck-Nef inh: inactive

How did COc1ccc(C(=O)NC(=S)SCC(=O)O)cc1 do in these assays?
Runt-SMMHC FRET: inactive; RanGTP-Imp inh: inactive; Runt-CBFb FRET: inactive; Hck-Nef inh: inactive

What do the screens show for `COc1cccc(C(=O)Nc2ccc3nc(N4CCN(c5ncccn5)CC4)cc(C)c3c2)c1OC`?
Runt-SMMHC FRET: inactive; Runt-CBFb FRET: inactive; Hck-Nef inh: inactive

What do the screens show for `O=C1/C(=C/c2ccco2)SC(=S)N1c1cccnc1`?
Runt-SMMHC FRET: inactive; RanGTP-Imp inh: inactive; Runt-CBFb FRET: inactive; Hck-Nef inh: 90; Hck-Nef confirm: inactive

Results for O=c1c2c3c(sc2nc(N2CCNCC2)n1CCc1ccccc1)CCCCC3 ?
Runt-SMMHC FRET: inactive; RanGTP-Imp inh: inactive; Runt-CBFb FRET: inactive; Hck-Nef inh: inactive

Results for CCC(=O)/C=C1/Sc2ccc(OC)cc2N1CC ?
Runt-SMMHC FRET: inactive; RanGTP-Imp inh: inactive; Hck-Nef inh: inactive

How did CCCCN(CC)C(=O)CSc1nc2c(sc(=S)n2-c2ccc(OCC)cc2)c(=O)[nH]1 do in these assays?
Runt-SMMHC FRET: inactive; RanGTP-Imp inh: inactive; Runt-CBFb FRET: inactive; Hck-Nef inh: inactive

What do the screens show for `NC(=O)c1cccc2c3c([nH]c12)CCCC3`?
Runt-SMMHC FRET: inactive; RanGTP-Imp inh: 85; Runt-CBFb FRET: inactive; Hck-Nef inh: inactive

What do the screens show for `COc1cccc(CNC(=O)C(NS(=O)(=O)c2ccc3c(c2)CCN3C(C)=O)C(C)C)c1` (configuration not stated)?
RanGTP-Imp inh: inactive

What do the screens show for `CN1CCc2c(sc(/N=C/c3c[nH]c4ccccc34)c2C#N)C1`?
Runt-SMMHC FRET: inactive; RanGTP-Imp inh: inactive; Runt-CBFb FRET: inactive; Hck-Nef inh: inactive
